High-throughput results as filed in PubChem BioAssay.
SENP8 block-1: SENP8 (human) protease inhibition; AID 602440; recombinant SENP8, Nedd8 substrate fluorescence; 360,000 compounds, 0.64% hits; inhibition, % at 20 µM; in the data active = inhibition mostly above about 40%, no sharp cut-off; inactive = mostly below about 27%
SENP8 block-2: blocks the human protease SENP8. purified SENP8, Z-RLRGG-aminoluciferin cleavage, luminescence. 330,000 compounds, 1.2% hits. inhibition, % at 10 µM. AID 2540; in the data active = inhibition above about 50%
SENP7 block: blocks the human protease SENP7; Q9BQF6; recombinant SENP7, Z-RLRGG-aminoluciferin luminescence, 40 min; inhibition, % at 5 µM; 330,000 compounds, 1.5% hits; AID 434973;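 active = inhibition above about 50% at the single test dose, limit read from the data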;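 note: plate controls were DMSO with enzyme for no effect and no enzyme buffer wells for full effect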
Target sequence (Q9BQF6 706-1050 limits assumed): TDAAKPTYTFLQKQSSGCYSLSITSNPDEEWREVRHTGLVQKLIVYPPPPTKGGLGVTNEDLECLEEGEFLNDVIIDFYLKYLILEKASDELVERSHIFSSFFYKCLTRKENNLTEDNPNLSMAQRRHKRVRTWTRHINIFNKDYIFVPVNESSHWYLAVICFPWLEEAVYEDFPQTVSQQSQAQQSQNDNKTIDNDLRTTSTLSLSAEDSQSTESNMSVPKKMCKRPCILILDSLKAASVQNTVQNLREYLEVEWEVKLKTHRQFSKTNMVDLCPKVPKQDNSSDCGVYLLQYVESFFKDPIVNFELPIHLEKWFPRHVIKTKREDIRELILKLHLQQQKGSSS
SENP1 FRET inh: blocks the human SENP1 SUMO protease catalytic domain | Q9P0U3 | recombinant SENP1 catalytic domain, CyPet-SUMO1-YPet FRET cleavage | 360,000 compounds, 0.21% hits | inhibition, % at 10 µM | AID 624204;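 active = inhibition at least 30% at 10 µM, raw YFP signal under a set limit, fluorescence ratio 0.5 to 1.5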;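 note: 0% = enzyme with DMSO and 100% = no enzyme wells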
Target sequence (Q9P0U3 419-644 limits assumed): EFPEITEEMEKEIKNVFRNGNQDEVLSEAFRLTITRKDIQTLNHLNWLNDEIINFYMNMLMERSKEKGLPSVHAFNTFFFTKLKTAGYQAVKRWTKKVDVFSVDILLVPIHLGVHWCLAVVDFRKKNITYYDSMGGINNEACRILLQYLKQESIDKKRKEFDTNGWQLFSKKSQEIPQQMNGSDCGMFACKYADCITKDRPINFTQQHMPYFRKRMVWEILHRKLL
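Controls: no-enzyme wells low, DMSO-plus-enzyme wells high control. Test system: human recombinant His6-tagged SENP1 catalytic domain enzyme. Reagent: SFCypet-SUMO1-SFYpet FRET protein substrate, 25 nM final. Doses: one dose per compound, 10 µM, 0.5% DMSO. Detection: FRET, CFP and YFP emission. Timing: 50 min reaction at room temperature.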
SENP6 inh: inhibitors of human SENP6 protease. Q9GZR1. Recombinant SENP6 catalytic domain, aminoluciferin luminescence. inhibition, % at 10 µM. 330,000 compounds, 1.8% hits. AID 2599;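 active = inhibition above about 50% at the single tested dose, limit read from the data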;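 note: plate controls were DMSO wells with enzyme for no effect and DMSO wells lacking enzyme for full effect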
SENP8 conf: confirmation of human SENP8 protease inhibitors; AID 488912; 6,200 compounds, 40% hits; Recombinant SENP8, Z-RLRGG-aminoluciferin luminescence, 60 min; shares compounds with SENP7 block; inhibition, % at 12.5 µM;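 active = mean inhibition across replicates above about 50%, limit read from the data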
SENP6 conf: human SENP6 inhibition, confirmed; shares compounds with SENP7 block; recombinant SENP6, Z-RLRGG-aminoluciferin luminescence; inhibition, % at 12.5 µM; 6,200 compounds, 58% hits; AID 488915
SENP7 confirm: human SENP7 inhibition, confirmed. recombinant SENP7, Z-RLRGG-aminoluciferin luminescence, 40 min. inhibition, % at 12.5 µM. 6,200 compounds, 69% hits. shares compounds with SENP7 block
Casp3 SENP sel: selectivity test for SENP inhibitors: human caspase-3 inhibition | shares compounds with SENP7 block | AID 488918 | purified caspase-3, Z-DEVD-aminoluciferin luminescence, 60 min | 6,200 compounds, 60% hits | inhibition, % at 12.5 µM;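 active = mean inhibition above about 50%, limit read from the data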;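 note: plate controls were enzyme with DMSO for no effect and wells without caspase-3 for full effect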
SENP luc ctr: counter-screen for SENP inhibitors: luminescence interference; 6,200 compounds, 39% hits; shares compounds with SENP7 block; AID 488919; Pre-incubated SENP8/Z-RLRGG-aminoluciferin, luciferase luminescence interference; inhibition, % at 12.5 µM;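 active = mean inhibition above about 50% when retested at one dose, limit read from the data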;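 note: plate controls were DMSO wells with completed reaction for no effect and substrate without enzyme for full effect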
Numbers without * were called inactive. Sampled rows, rich in hits. Any-hit rate of the full collection: about 2.5%.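 Rule for the calls, unless noted: active = mean inhibition above about 50% in the one-dose retest (limit read from the data); inactive = the rest.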

COc1ccccc1C(=O)Nc1nnc(SCC(=O)Nc2ccc3c(c2)oc2ccccc23)s1 was read as SENP8 block-1 -94.6, SENP8 block-2 21.8, SENP7 block 73.9*, SENP1 FRET inh -0.9, SENP6 inh 34.1, SENP8 conf 19.3, SENP6 conf -7.4, SENP7 confirm 11.6, Casp3 SENP sel 14.0 and SENP luc ctr -0.7.
CCCCN(C(=O)Cn1nnc2ccccc21)C(C(=O)NCCOC)c1cccs1 (stereo not given) was read as SENP8 block-1 13.3, SENP8 block-2 -6.2, SENP7 block 1.5, SENP1 FRET inh 3.1 and SENP6 inh -7.9.
Screening Cc1ccc(C(C)C)c(OCC(=O)NNC(=O)C(C(C)C)N2C(=O)c3ccccc3C2=O)c1 (stereo not given) returned SENP8 block-1 22.6, SENP8 block-2 -5.0, SENP7 block -0.8, SENP1 FRET inh 1.2 and SENP6 inh -0.2.
For O=C(Nc1cccc([N+](=O)[O-])c1)c1cc2ccccc2cc1O the results were SENP8 block-1 39.7, SENP8 block-2 80.1*, SENP7 block 70.3*, SENP1 FRET inh 3.8, SENP6 inh 87.3*, SENP8 conf 14.3, SENP6 conf 37.4, SENP7 confirm 43.7, Casp3 SENP sel 79.1* and SENP luc ctr 4.3.
Screening COc1ccc(-c2[nH]n(-c3ccc([N+](=O)[O-])cc3)c(=O)c2C=NCCN2CCNCC2)cc1 returned SENP8 block-2 3.3, SENP7 block -0.3 and SENP6 inh 13.5.
O=C(Nc1cc([N+](=O)[O-])ccc1O)c1cccc([N+](=O)[O-])c1 was read as SENP8 block-1 29.2, SENP8 block-2 68.6*, SENP7 block 67.2*, SENP1 FRET inh 1.3, SENP6 inh 83.3*, SENP8 conf 84.8*, SENP6 conf 82.7*, SENP7 confirm 97.1*, Casp3 SENP sel 86.4* and SENP luc ctr 70.4*.
For Cn1nc2sc3ccccc3n2c(=O)c1=O the results were SENP8 block-1 -24.3, SENP8 block-2 -0.2, SENP7 block 3.1, SENP1 FRET inh -2.5 and SENP6 inh 6.3.
For Cc1ccnc(NC(=O)CCC(=O)N(CC(=O)NC2CCCCC2)Cc2cccs2)c1 the results were SENP8 block-1 4.0, SENP8 block-2 -4.5, SENP7 block 2.6, SENP1 FRET inh 1.4 and SENP6 inh -16.0.
For O=C(NC1=C(NC2CCS(=O)(=O)C2)C(=O)c2ccccc2C1=O)c1ccccc1 (stereo not given) the results were SENP8 block-1 86.9*, SENP8 block-2 60.2*, SENP7 block 45.8, SENP1 FRET inh 0.0, SENP6 inh 85.8*, SENP8 conf 0.6, SENP6 conf 86.3*, SENP7 confirm 54.6*, Casp3 SENP sel 92.7* and SENP luc ctr 6.8.
O=C(NC(c1ccc(-c2ccccc2)cc1)c1cnccn1)C1CCN(Cc2cccs2)CC1 (stereo not given) was read as SENP8 block-1 14.3 and SENP1 FRET inh 0.9.
CCOC(=O)C/C(=N\Nc1ncnc2ccccc12)c1ccccc1 was read as SENP8 block-1 13.1, SENP8 block-2 -8.1, SENP7 block -5.6, SENP1 FRET inh -3.1 and SENP6 inh 10.0.
Screening Cc1cc2ncn(/N=C/c3ccc([N+](=O)[O-])s3)c2cc1C returned SENP8 block-1 32.6 and SENP1 FRET inh 14.4.
For O=c1c(Cc2ccc(F)cc2)c(O)ccn1Cc1cccc(Cl)c1 the results were SENP8 block-1 12.9, SENP8 block-2 4.2, SENP7 block 6.9, SENP1 FRET inh 1.8 and SENP6 inh -2.4.
Screening O=C(Nc1cccc(NC(=O)C2C3CC4OC(=O)C2C4C3)c1)c1ccccc1 (stereo not given) returned SENP8 block-1 5.6, SENP8 block-2 -2.9, SENP7 block -2.8, SENP1 FRET inh 1.5 and SENP6 inh -9.0.
`CCOC(=O)C1(Cc2ccccc2C)CCCN(C(=O)c2ccc(C(C)=O)s2)C1` (stereo not given) gave SENP8 block-1 16.8 and SENP1 FRET inh 1.5.
`CCOc1cc(N2CCOCC2)c(OCC)cc1NC(=O)C(C)C` gave SENP8 block-1 14.5, SENP8 block-2 -7.2, SENP7 block 1.9, SENP1 FRET inh 0.9 and SENP6 inh 7.6.
Cc1cccc(NC(=S)NC2CCSc3ccccc32)c1 (stereo not given) was read as SENP8 block-1 0.9, SENP8 block-2 9.1, SENP7 block 5.1, SENP1 FRET inh 1.7 and SENP6 inh -1.6.
Screening Cc1nc(-c2ccc(NC(=O)c3ccccc3)cc2)cs1 returned SENP8 block-1 3.6, SENP8 block-2 93.7*, SENP7 block 97.0*, SENP1 FRET inh 1.0, SENP6 inh 97.3*, SENP8 conf 86.8*, SENP6 conf 97.0*, SENP7 confirm 100.7*, Casp3 SENP sel 95.8* and SENP luc ctr 83.0*.
CCCCc1ccc(-c2ccc(C)cc2O)nc1 was read as SENP8 block-1 27.4, SENP8 block-2 53.1*, SENP7 block 72.5*, SENP1 FRET inh -1.1, SENP6 inh 13.8, SENP8 conf 18.8, SENP6 conf 30.3, SENP7 confirm 29.6, Casp3 SENP sel 42.4 and SENP luc ctr 17.7.
`Cc1ccc2oc(-c3ccco3)nc2c1` gave SENP8 block-1 -186.5, SENP8 block-2 43.9, SENP7 block 54.7*, SENP1 FRET inh -1.2, SENP6 inh 66.4*, SENP8 conf -13.5, SENP6 conf 11.5, SENP7 confirm 75.6*, Casp3 SENP sel 21.5 and SENP luc ctr 0.0.
`O=C(Nc1ccc2c(c1)OCCO2)c1ccccc1F` gave SENP8 block-1 10.3, SENP8 block-2 57.9*, SENP7 block 78.5*, SENP1 FRET inh 0.9, SENP6 inh 75.9*, SENP8 conf 69.0*, SENP6 conf 68.3*, SENP7 confirm 92.5*, Casp3 SENP sel 90.4* and SENP luc ctr 80.7*.
Screening O=C(NCC(=O)N(c1ccccc1)C(C(=O)NC1CCCCC1)c1cccnc1)c1ccco1 (stereo not given) returned SENP8 block-1 11.3, SENP8 block-2 1.6, SENP7 block 1.0, SENP1 FRET inh 0.4 and SENP6 inh 18.6.
O=c1nc2c(-c3ccccc3F)n[nH]n2c2ccccc12 was read as SENP8 block-1 -271.6, SENP8 block-2 90.2*, SENP7 block 90.0*, SENP1 FRET inh -79.8, SENP6 inh 85.3*, SENP8 conf 79.4*, SENP6 conf 92.3*, SENP7 confirm 99.8*, Casp3 SENP sel 92.8* and SENP luc ctr 53.2*.
